# “And” between values parts separate entries of the source, which are not always exact repeats. Equal values may be shown once.
# Tested on: Fibroblast
# Experiment: Multiplex assay against human fibroblast
# Format: toxicity, cell-based
# Settings: number of replicates 2
# How it was run: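 At seeding, live cells were stained with Hoechst33342, BioTracker Green Microtubule Cytoskeleton Dye, MitoTracker Red and Annexin V Alexa Fluor 680. After compound addition they were imaged on a CQ1 microscope at 37°C and 5% CO2, and CellPathfinder machine-learning gating sorted them into Hoechst high-intensity objects or normal cells, with normal cells further split into healthy, pyknosed or fragmented nuclei and pyknosed cells into mitotic or apoptotic. Tubulin, mitochondrial-mass and membrane-permeability phenotypes are given as per cents of cells with healthy nuclei.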
# [1] = 12 h, 1 µM, compound concentration 1 uM
# [2] = 12 h, 10 µM, compound concentration 10 uM
# [3] = 24 h, 1 µM, compound concentration 1 uM
# [4] = 24 h, 10 µM, compound concentration 10 uM
# [5] = 48 h, 1 µM, compound concentration 1 uM
# [6] = 48 h, 10 µM, compound concentration 10 uM
structure (smiles),measurement,setting,value
CCn1c(-c2nonc2N)nc2cncc(C(=O)N3CC[C@H](N)C3)c21.Cl,Population Apoptotic (%),[1],33% and 45%
same,Population Fragmented Nuclei (%),[1],6% and 11%
same,Population Healthy Nuclei (%),[1],73% and 74%
same,Population Hoechst High Intensity Objects (%),[1],0%
same,Population Membrane Permeable-Phenotype (%),[1],6% and 1%
same,Population Mitochondria Different-Phenotype (%),[1],0% and 1%
same,Population Mitotic Cells (%),[1],66% and 54%
same,Population Normal (%),[1],100%
same,Population Pyknosed Nuclei (%),[1],19% and 13%
same,Population Tubulin-Different-Phenotype (%),[1],2% and 4%
same,Total Cell Count,[1],202 and 240
same,Population Apoptotic (%),[2],9% and 19%
same,Population Fragmented Nuclei (%),[2],6% and 12%
same,Population Healthy Nuclei (%),[2],65% and 67%
same,Population Hoechst High Intensity Objects (%),[2],0%
same,Population Membrane Permeable-Phenotype (%),[2],3% and 1%
same,Population Mitochondria Different-Phenotype (%),[2],1% and 2%
same,Population Mitotic Cells (%),[2],90% and 80%
same,Population Normal (%),[2],99% and 100%
same,Population Pyknosed Nuclei (%),[2],28% and 20%
same,Population Tubulin-Different-Phenotype (%),[2],11% and 6%
same,Total Cell Count,[2],196 and 295
same,Population Apoptotic (%),[3],50% and 69%
same,Population Fragmented Nuclei (%),[3],4% and 10%
same,Population Healthy Nuclei (%),[3],83% and 78%
same,Population Hoechst High Intensity Objects (%),[3],0%
same,Population Membrane Permeable-Phenotype (%),[3],4% and 2%
same,Population Mitochondria Different-Phenotype (%),[3],0%
same,Population Mitotic Cells (%),[3],50% and 30%
same,Population Normal (%),[3],100%
same,Population Pyknosed Nuclei (%),[3],11%
same,Population Tubulin-Different-Phenotype (%),[3],2% and 5%
same,Total Cell Count,[3],191 and 224
same,Population Apoptotic (%),[4],23%
same,Population Fragmented Nuclei (%),[4],8% and 10%
same,Population Healthy Nuclei (%),[4],76% and 77%
same,Population Hoechst High Intensity Objects (%),[4],0%
same,Population Membrane Permeable-Phenotype (%),[4],2% and 0%
same,Population Mitochondria Different-Phenotype (%),[4],4% and 2%
same,Population Mitotic Cells (%),[4],76%
same,Population Normal (%),[4],100%
same,Population Pyknosed Nuclei (%),[4],15% and 11%
same,Population Tubulin-Different-Phenotype (%),[4],10% and 3%
same,Total Cell Count,[4],196 and 266
same,Population Apoptotic (%),[5],86% and 66%
same,Population Fragmented Nuclei (%),[5],6% and 10%
same,Population Healthy Nuclei (%),[5],85%
same,Population Hoechst High Intensity Objects (%),[5],0%
same,Population Membrane Permeable-Phenotype (%),[5],3% and 2%
same,Population Mitochondria Different-Phenotype (%),[5],0%
same,Population Mitotic Cells (%),[5],13% and 33%
same,Population Normal (%),[5],100%
same,Population Pyknosed Nuclei (%),[5],7% and 4%
same,Population Tubulin-Different-Phenotype (%),[5],1% and 3%
same,Total Cell Count,[5],196 and 220
same,Population Apoptotic (%),[6],57% and 69%
same,Population Fragmented Nuclei (%),[6],11% and 9%
same,Population Healthy Nuclei (%),[6],72% and 80%
same,Population Hoechst High Intensity Objects (%),[6],0%
same,Population Membrane Permeable-Phenotype (%),[6],2% and 1%
same,Population Mitochondria Different-Phenotype (%),[6],0%
same,Population Mitotic Cells (%),[6],42% and 30%
same,Population Normal (%),[6],100% and 99%
same,Population Pyknosed Nuclei (%),[6],15% and 9%
same,Population Tubulin-Different-Phenotype (%),[6],2% and 3%
same,Total Cell Count,[6],184 and 264
C=CC(=O)Nc1ccc2[nH]c(=O)n(C3CCN(Cc4ccc(-c5ccc6c(c5)NC(=O)CO6)cc4)CC3)c2c1 [RL2578],Population Apoptotic (%),[1],34% and 40%
same,Population Fragmented Nuclei (%),[1],12% and 8%
same,Population Healthy Nuclei (%),[1],72% and 66%
same,Population Hoechst High Intensity Objects (%),[1],0%
same,Population Membrane Permeable-Phenotype (%),[1],4%
same,Population Mitochondria Different-Phenotype (%),[1],3%
same,Population Mitotic Cells (%),[1],65% and 60%
same,Population Normal (%),[1],100%
same,Population Pyknosed Nuclei (%),[1],15% and 25%
same,Population Tubulin-Different-Phenotype (%),[1],13% and 15%
same,Total Cell Count,[1],173 and 180
same,Population Apoptotic (%),[2],46% and 29%
same,Population Fragmented Nuclei (%),[2],26% and 23%
same,Population Healthy Nuclei (%),[2],65% and 67%
same,Population Hoechst High Intensity Objects (%),[2],0%
same,Population Membrane Permeable-Phenotype (%),[2],5% and 4%
same,Population Mitochondria Different-Phenotype (%),[2],0% and 4%
same,Population Mitotic Cells (%),[2],53% and 70%
same,Population Normal (%),[2],99% and 100%
same,Population Pyknosed Nuclei (%),[2],8%
same,Population Tubulin-Different-Phenotype (%),[2],45% and 35%
same,Total Cell Count,[2],324 and 315
same,Population Apoptotic (%),[3],48% and 55%
same,Population Fragmented Nuclei (%),[3],6% and 14%
same,Population Healthy Nuclei (%),[3],73% and 65%
same,Population Hoechst High Intensity Objects (%),[3],0%
same,Population Membrane Permeable-Phenotype (%),[3],3%
same,Population Mitochondria Different-Phenotype (%),[3],4% and 0%
same,Population Mitotic Cells (%),[3],51% and 44%
same,Population Normal (%),[3],100%
same,Population Pyknosed Nuclei (%),[3],19% and 20%
same,Population Tubulin-Different-Phenotype (%),[3],18% and 19%
same,Total Cell Count,[3],169 and 214
same,Population Apoptotic (%),[4],63% and 50%
same,Population Fragmented Nuclei (%),[4],29% and 26%
same,Population Healthy Nuclei (%),[4],65% and 69%
same,Population Hoechst High Intensity Objects (%),[4],0%
same,Population Membrane Permeable-Phenotype (%),[4],2%
same,Population Mitochondria Different-Phenotype (%),[4],5% and 4%
same,Population Mitotic Cells (%),[4],36% and 50%
same,Population Normal (%),[4],99%
same,Population Pyknosed Nuclei (%),[4],5% and 3%
same,Population Tubulin-Different-Phenotype (%),[4],36% and 24%
same,Total Cell Count,[4],377 and 407
same,Population Apoptotic (%),[5],86% and 67%
same,Population Fragmented Nuclei (%),[5],14% and 17%
same,Population Healthy Nuclei (%),[5],71% and 65%
same,Population Hoechst High Intensity Objects (%),[5],0%
same,Population Membrane Permeable-Phenotype (%),[5],5% and 6%
same,Population Mitochondria Different-Phenotype (%),[5],0%
same,Population Mitotic Cells (%),[5],13% and 32%
same,Population Normal (%),[5],100% and 99%
same,Population Pyknosed Nuclei (%),[5],14% and 17%
same,Population Tubulin-Different-Phenotype (%),[5],14% and 8%
same,Total Cell Count,[5],160 and 217
same,Population Apoptotic (%),[6],78% and 76%
same,Population Fragmented Nuclei (%),[6],29%
same,Population Healthy Nuclei (%),[6],66% and 67%
same,Population Hoechst High Intensity Objects (%),[6],0%
same,Population Membrane Permeable-Phenotype (%),[6],0% and 2%
same,Population Mitochondria Different-Phenotype (%),[6],2% and 1%
same,Population Mitotic Cells (%),[6],21% and 23%
same,Population Normal (%),[6],100% and 99%
same,Population Pyknosed Nuclei (%),[6],4% and 2%
same,Population Tubulin-Different-Phenotype (%),[6],18% and 13%
same,Total Cell Count,[6],424 and 452
